Test results as given in ChEMBL document CHEMBL2401628, “Low toxicity and unprecedented anti-osteoclast activity of a simple sulfur-containing gem-bisphosphonate: a comparative study” (Eur J Med Chem, 2013).
Active and inactive are the calls of the source. The calls are words filed in the database; no cut-off is given here.

Columns and labels:
PBMC = assay: Antiosteoclast activity in human PBMC assessed as reduction of osteoclasts formation by measuring TRAcP positive multinucleated cells at 10 uM after 7 days; format: functional, cell-based
How it was run: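 Blood mononuclear cells from healthy donors, adhered 1 h, then cultured 7 days in osteoclast differentiation medium with drug added from the start. Cells were fixed in 3% paraformaldehyde/2% sucrose, permeabilized in 0.5% Triton, and stained for TRAcP for 60 min at 37 °C. TRAcP-positive multinucleated cells were counted as % of untreated differentiated cultures, duplicate wells, 4 cultures from 2 donors.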

L929 [1] = assay: Cytotoxicity against mouse L929 cells assessed as reduction of cell viability at 100 uM after 72 hrs by neutral-red uptake assay; format: cell-based; details: l929, 72 h
How it was run: (§1)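 Mouse L929 fibroblasts in DMEM with 10% FCS, seeded 0.8 × 10³ cells/well and allowed to adhere 24 h. They were then exposed to serial dilutions of compound (stocks 10 mM in PBS pH 7.4) for 72 h; untreated medium served as negative control. Cells took up 0.4% neutral red diluted 1:80 for 2 h at 37 °C, and dye was extracted in 50% ethanol/1% acetic acid and read at 540 nm. Result is the OD ratio of treated to negative control, triplicate wells, 5 experiments.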

L929 [2] = assay: Cytotoxicity against mouse L929 cells assessed as reduction of cell viability at 10 to 100 uM after 72 hrs by neutral-red uptake assay; format: cell-based; details: l929, 72 h; how it was run: as §1
Hydroxyapatite = assay: Binding affinity to hydroxyapatite at 0.07 mmol up to 120 hrs by 31P NMR-spectroscopy relative to H3PO4
Osteoclast [3] = assay: Inhibition of human osteoclast-mediated type 1 bone collagen degradation assessed as release of europium-labeled collagen fragments at 0.1 uM after 7 days by time-resolved fluorescence assay; format: functional, cell-based
How it was run: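 Mononuclear cells were seeded on Europium-labelled human type I collagen and cultured 7 days in differentiation medium, then drug was added; total culture time was 14 days. Released fragments in supernatant were measured by time-resolved fluorescence (excitation 340 nm, emission 615 nm). Result is the RFU ratio of treated to untreated osteoclasts, quadruplicate wells, 2 donors.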

Osteoclast [4] = assay: Proapoptotic activity in human osteoclasts at 10 uM after 7 days using Hoechst 33258 staining; format: functional, cell-based
How it was run: (§2)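 Blood mononuclear cells from donors were differentiated into osteoclasts for 7 days, then exposed to drug for a further 7 days. After fixing, cells were stained with phalloidin-TRITC 0.3 mg/mL plus Hoechst 33258 for 30 min at room temperature. Multinucleated F-actin-ring cells with apoptotic nuclear bodies were counted over the whole well as % of all multinucleated cells, duplicate wells, 4 cultures from 2 donors.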

Osteoclast [5] = assay: Induction of apoptosis in human osteoclasts at 100 uM after 7 days using Hoechst 33258 staining; format: functional, cell-based; how it was run: as §2
L929 [6] = assay: Cytotoxicity against mouse L929 cells assessed as reduction of cell viability after 72 hrs by neutral-red uptake assay; format: cell-based; details: l929, 72 h; how it was run: as §1
Osteoclast [7] = assay: Inhibition of human osteoclast-mediated type 1 bone collagen degradation assessed as release of europium-labeled collagen fragments at 10 uM after 7 days by time-resolved fluorescence assay; format: functional, cell-based
How it was run: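 Adherent monocytes from Ficoll-isolated peripheral blood of healthy donors were seeded on human type I bone collagen and differentiated in osteoclast medium for 7 days. They were then exposed to three drug concentrations until day 14. Supernatant was mixed with fluorophore-releasing reagent and Europium-labelled fragments were read by time-resolved fluorescence (ex 340, em 615 nm). Values are the RFU ratio of treated to untreated osteoclasts, from 2 donors in quadruplicate.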

Structure (SMILES) | inhibition (PBMC) | Activity (L929 [1]) | Activity (L929 [2]) | Activity (Hydroxyapatite) [%] | inhibition (Osteoclast [3]) | Activity (Osteoclast [4]) | Activity (Osteoclast [5]) | Activity (L929 [6]) | inhibition (Osteoclast [7])
O=P(O)(O)C(CN1CCOCC1)P(=O)(O)O | Active | Toxic | Toxic | 65 | – | – | – | – | –
O=P(O)(O)C(O)(Cn1ccnc1)P(=O)(O)O | – | – | – | 82 | – | – | – | – | –
O=P(O)(O)C(CSc1ccccc1)P(=O)(O)O | inactive | Toxic | Toxic | 34 | – | – | – | – | –
O=P(O)(O)C(CNc1ccccc1)P(=O)(O)O | Active | Toxic | Toxic | 66 | – | – | – | – | –
NCCC(O)(P(=O)(O)O)P(=O)(O)O [PAMIDRONIC ACID] | Active | – | – | – | inactive | inactive | Active | Dose-dependent effect | –
O=P(O)(O)C(CSCCO)P(=O)(O)O | Active | Toxic | Toxic | 70 | inactive | Active | Active | – | Active
O=P(O)(O)C(CNc1ccccn1)P(=O)(O)O | Active | – | – | 94 | Active | Active | Active | Dose-dependent effect | Active
